Compounds with a hit are over-represented: about 4.1% of the library has one in this group of screens.
KCC2 mod – modulators of human KCC2 chloride dependent transport; KCC2 cells, thallium flux FluoZin-2 fluorescence; B-score of Tl+ flux slope (higher = more flux/activation; lower = inhibition) at 10 µM; 190,000 compounds, 2.2% hits;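 active = thallium flux slope and its plate-corrected score both differing from the plate sample mean at a set confidence after two filtering rounds, in either direction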;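 also: slope of fluorescence scaled to starting intensity during 10 to 20 s after thallium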
KCNQ1 pot – human KCNQ1 channel potentiation or activation; B-score at 10 µM; P51787; CHO-K1 KCNQ1, thallium flux FluxOR fluorescence; active compounds read high; AID 2648; 310,000 compounds, 0.35% hits;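 active = fluorescence ratio B-score, a plate-corrected score, at least three library SD, with initial intensity B-score within 5 SD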
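assay system = CHO-K1 cells stably expressing KCNQ1 | medium = assay buffer, equal DMSO in all wells | timing = 37 °C overnight plating, 90-min dark dye load, 20-min compound pretreatment | measured by = kinetic FluxOR thallium fluorescence, 10-s 1-Hz baseline, 110-s post-stimulus read | measure = fluorescence change relative to baseline, converted to B score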
hERG rescue – shields human hERG channel from block by proarrhythmic agents | Q12809 | CHO-hERG, FluxOR thallium flux, dofetilide IC70 present | activation (rescue from dofetilide block), less the hit threshold, % at 10 µM | 310,000 compounds, 0.51% hits;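 active = activation above the mean of controls blocked by dofetilide plus 5 SD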;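 also: thallium influx through hERG after potassium depolarization seen as dye fluorescence rise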
KCNK3 inh – human KCNK3 channel inhibition, primary screen | CHO-KCNK3 thallium flux, FluxOR fluorescence; active compounds read low | B-score at 10 µM | 340,000 compounds, 0.84% hits;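 active = B-score under library mean minus 4 SD, starting fluorescence ratio at most library mean plus 5 SD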;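 also: more negative B-score means stronger inhibition of thallium flux through KCNK3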
Target sequence (O14649 whole entry, looked up): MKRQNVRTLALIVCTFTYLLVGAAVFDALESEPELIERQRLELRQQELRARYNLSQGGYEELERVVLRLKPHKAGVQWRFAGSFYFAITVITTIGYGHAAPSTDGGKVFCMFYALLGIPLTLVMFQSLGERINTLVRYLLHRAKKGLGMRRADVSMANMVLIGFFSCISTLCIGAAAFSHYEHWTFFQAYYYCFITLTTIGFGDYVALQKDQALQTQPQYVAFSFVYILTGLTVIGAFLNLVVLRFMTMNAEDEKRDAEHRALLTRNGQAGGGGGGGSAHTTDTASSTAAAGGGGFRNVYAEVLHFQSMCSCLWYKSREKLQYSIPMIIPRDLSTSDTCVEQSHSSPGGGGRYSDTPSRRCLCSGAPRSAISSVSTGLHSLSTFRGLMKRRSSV
KCNK9 inh – blocks the human KCNK9 two-pore domain potassium channel; HEK293 KCNK9, FluxOR thallium flux fluorescence; active compounds read low; 310,000 compounds, 1.2% hits; AID 488922; Q9NPC2; B-score at 10 µM;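 active = ratio B-score over 3 SD below the library mean, with starting fluorescence within 5 SD of its mean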;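 also: negative B-score means less thallium flux so channel inhibition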
Target sequence (Q9NPC2 whole entry, looked up, the tested form may be a part): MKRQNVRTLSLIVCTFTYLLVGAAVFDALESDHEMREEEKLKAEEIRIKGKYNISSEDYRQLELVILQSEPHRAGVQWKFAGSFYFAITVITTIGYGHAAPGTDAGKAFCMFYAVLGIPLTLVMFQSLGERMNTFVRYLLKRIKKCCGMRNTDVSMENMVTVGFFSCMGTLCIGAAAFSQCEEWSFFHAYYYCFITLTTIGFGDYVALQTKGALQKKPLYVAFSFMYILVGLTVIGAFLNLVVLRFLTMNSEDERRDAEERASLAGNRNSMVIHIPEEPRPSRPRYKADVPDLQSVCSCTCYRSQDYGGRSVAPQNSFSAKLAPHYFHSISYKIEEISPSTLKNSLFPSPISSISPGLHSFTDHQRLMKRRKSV
KCNQ1 block – blocks the human KCNQ1 potassium channel; B-score at 10 µM; CHO-K1 KCNQ1, FluxOR thallium flux fluorescence; active compounds read high; 310,000 compounds, 1.3% hits; AID 2642; P51787;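 active = compounds whose thallium flux B-score, printed positive for inhibition, exceeds three library SD while starting fluorescence stays within three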;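 also: channel opened by potassium depolarization with thallium stimulus after 20 min compound exposure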
KCC2 sec1 – KCC2 (human) modulation, secondary assay; 3,700 compounds, 15% hits; shares compounds with KCC2 mod; normalised thallium flux (F/F0 slope) at 10 µM; HEK293-KCC2, thallium flux, FluoZin2 fluorescence; active compounds read high;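 active = thallium flux slope above the same plate's solvent-only control mean plus 3 SD; inconclusive = the two replicate wells disagree; inactive = no significant difference from solvent-only control wells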
KCC2 bumet counter – bumetanide-insensitive thallium flux in KCC2 cells with ouabain, counter-screen; AID 1714; 3,700 compounds, 49% hits; HEK293-KCC2 + bumetanide/ouabain, thallium flux FluoZin2; active compounds read high; normalized thallium flux at 10 µM; shares compounds with KCC2 mod;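 active = thallium entry rate above the same plate's blocked-transporter control wells by more than 3 SD; inconclusive = the two repeat wells disagree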;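 also: raw slope of fluorescence over initial fluorescence between 10 and 20 s after thallium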
KCC2 secondary2 – confirmation of human KCC2 transport modulators | shares compounds with KCC2 mod | normalized thallium flux at 10 µM | AID 1715 | 3,700 compounds, 23% hits | HEK293-KCC2, thallium flux FluoZin2 fluorescence; actives lie on both sides; F/F0 rise rate, 10–20 s post-thallium;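 active = thallium flux slope more than 3 SD above or below the plate's solvent-only control mean, mostly below; inconclusive = the two repeat wells disagreed; inactive = no significant shift from solvent-only controls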;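 also: raw slope with 0.1% DMSO as baseline and bumetanide as block control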
HEK counter1 – counter-screen for KCC2 modulators: effect in parental HEK293 cells | shares compounds with KCC2 mod | thallium flux FluoZin2, ouabain; baseline-ratio fluorescence slope, 10–20 s after thallium | thallium flux rate (normalised fluorescence) at 10 µM | 3,700 compounds, 46% hits | AID 1716;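 active = thallium flux rate significantly above the same plate's solvent-only control wells, beyond their mean plus 3 SD; inconclusive = the two replicate wells gave conflicting results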
KCC2 ouabain – modulates human KCC2 on retest with ouabain; shares compounds with KCC2 mod; HEK293-KCC2, thallium flux FluoZin2 fluorescence; bidirectional: low = inhibitor, high = activator; raw Tl+ flux slope (below DMSO = inhibition, above = activation) at 10 µM; 3,700 compounds, 48% hits;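 active = thallium flux slope beyond 3 SD from same-plate DMSO control mean in most replicates, usually higher, sometimes lower; inconclusive = repeat tests gave conflicting results; inactive = no significant difference from controls in most replicates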;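 also: slope of initial-normalized fluorescence between seconds 10 and 20 after thallium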
HEK293 Tl flux2 – parental HEK flux effect, counter-screen 2 | shares compounds with KCC2 mod | HEK293 parental, thallium flux FluoZin-2 fluorescence slope | thallium flux slope at 10 µM | 3,700 compounds, 33% hits | AID 1718;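 active = thallium flux slope above the same plate's solvent-control mean plus 3 SD in both duplicate wells; inconclusive = duplicate wells that disagreed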;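 also: run without ouabain in cells lacking the KCC2 cotransporter; slope of fluorescence scaled to its starting value between 10 and 20 s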
KCNK9 block conf – confirmation of human KCNK9 potassium channel inhibitors | shares compounds with KCNK9 inh | 4,900 compounds, 43% hits | inhibition, % at 10 µM | HEK293 KCNK9 cells, FluxOR thallium flux fluorescence;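 active = thallium signal inhibited by more than 5 SD of the compound-free buffer control wells, on both duplicate plates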;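 also: 0% = assay buffer control wells without compound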
Kir21 sel – tests whether KCNK9 modulators also affect mouse Kir2.1 | shares compounds with KCNK9 inh | Kir2.1 cells, FluxOR thallium flux fluorescence | inhibition, % at 10 µM | 4,900 compounds, 4% hits | AID 492993;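 active = thallium signal drop more than 5 SD beyond the mean of the no-compound control wells, seen in both duplicate plates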;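 also: signal is fluorescence rise after thallium addition divided by baseline fluorescence; plate controls were assay buffer only for no effect and full block by chlorpromazine control for full effect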
HEK293 Tl ctr – non-induced cell nonspecific activity of KCNK9 modulators | shares compounds with KCNK9 inh | inhibition, % at 10 µM | non-induced KCNK9-HEK293, FluxOR thallium flux | 4,900 compounds, 40% hits;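 active = thallium signal drop beyond 5 SD of the untreated control mean, on both duplicate plates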;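 also: plate controls were buffer only IC0 wells for no effect and SID17386958 at its maximal inhibitory level for full effect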
Starred values were filed as active, the others as inactive; i = inactive; ? = inconclusive; · = not tested or not shown.

SMILES	KCC2 mod	KCNQ1 pot	hERG rescue	KCNK3 inh	KCNK9 inh	KCNQ1 block	KCC2 sec1	KCC2 bumet counter	KCC2 secondary2	HEK counter1	KCC2 ouabain	HEK293 Tl flux2	others
O=c1c(C=NCc2cccs2)c(O)n(C2CCCCC2)c(=O)n1C1CCCCC1	-3*	i	-7	i	i	i	?	0.0044	0.03	0.0072	0.02	0.01	KCNK9 block conf=i;Kir21 sel=i;HEK293 Tl ctr=i
Cc1ccc(S(=O)(=O)Nc2cc(C(=O)N3CCC4(CC3)OCCO4)ccc2N2CCCCC2)cc1	·	i	-6	i	i	i	·	·	·	·	·	·
Cc1ccccc1-c1ccc2n1Cc1cnnn1-c1ccccc1-2	·	·	·	i	·	·	·	·	·	·	·	·
COc1cccc(-n2c(=S)[nH]c3ccccc3c2=O)c1	2.2	i	-5	i	i	i	·	·	·	·	·	·
CCOC(=O)C(O)(c1ccc(NC(=S)NC(=O)c2ccc(Cl)cc2Cl)c(C)c1)C(F)(F)F (configuration not stated)	5.5*	i	-6	i	i	i	0.0063	0.029*	0.036	0.014*	0.029*	0.016*
C[C@]12CCC3C(CC[C@H]4C[C@H](O)CC[C@]34C)C1[C@@H](O)C[C@@H]2O (some centres not stated)	·	·	·	i	·	·	·	·	·	·	·	·
NCc1cc(=O)[nH]o1	·	·	·	i	·	·	·	·	·	·	·	·
CN1CCC(c2c[nH]c3ccc(O)cc23)CC1	·	·	·	i	·	·	·	·	·	·	·	·
CC(C)CCP(=O)(O)c1ccccc1	8.3*	i	-7	i	i	i	0.012	0.0065	0.035	0.008	0.023	0.011
COC(=O)C(C)Oc1cc(C)cc2oc(=O)c3c(c12)CCC3 (configuration not stated)	-0.48	i	-4	i	i	i	·	·	·	·	·	·
CCCCCCn1c(O)c(C=NC2CCN(Cc3ccccc3)CC2)c(=O)[nH]c1=O	·	i	-16	i	i	i	0.018	0.0046	?	0.007	0.015	0.0096
O=C1CSC2N1CCNC21CCCCC1 (configuration not stated)	-0.032	i	-5	i	i	i	·	·	·	·	·	·
Oc1ccc(/C=N/NP(=S)(c2ccccc2)c2ccccc2)c(O)c1O	-1.2	i	-12	i	i	i	·	·	·	·	·	·
COc1ccc(Cn2c(O)c(/C=N/NC(=O)c3ccccc3)c(=O)[nH]c2=O)cc1	-0.74	i	-16	i	i	7*	·	·	·	·	·	·
CCCCNC(=O)Nc1ccc(C(O)(C(=O)OCC)C(F)(F)F)cc1 (configuration not stated)	-4.7*	i	-15	i	i	i	0.0078	0.0069	0.032	?	0.022	0.0099
O=C1NC(=S)NC(=O)C1=Cc1ccc(Br)s1	·	i	-16	i	i	i	·	·	·	·	·	·
CC(C)(C#CC(=O)O)OOC(c1ccccc1)(c1ccccc1)c1ccccc1	·	i	-13	i	i	i	·	·	·	·	·	·	KCNK9 block conf=i;Kir21 sel=i;HEK293 Tl ctr=i
c1cc2c(cc1NC1=NCCO1)CCCC2	·	·	·	i	·	·	·	·	·	·	·	·
C/C=C(\C)C(=O)OC1C(C)=C2C(C1OC(=O)CCCCC)C(C)(OC(C)=O)CC(OC(=O)CCC)C1(O)C2OC(=O)C1(C)O (configuration not stated)	-0.59	14*	-13	·	i	i	·	·	·	·	·	·
O=C(COc1ccc(Cl)cc1)N1CCN(Cc2ccccc2)CC1	·	i	-2	i	i	i	?	0.0055	0.029	0.007	0.025*	0.01
CCCCn1c(=O)c(C(=O)NCc2ccc(Cl)cc2)c(O)c2ccccc21	·	i	-12	i	i	i	·	·	·	·	·	·
Cc1[nH]n(-c2ccccc2)c(=O)c1C(c1ccc([N+](=O)[O-])cc1)c1c(C)[nH]n(-c2ccccc2)c1=O	-0.38	i	-8	i	i	7*	·	·	·	·	·	·
O=C1NC(=O)C(=Cc2coc3ccccc3c2=O)C(=O)N1	-4.1*	i	-15	i	i	i	0.0058	0.0058*	?	0.0059*	0.014*	0.0099
CCOP(=O)(Nc1ccc2c(c1)C(=NNC(N)=S)c1ccccc1-2)OCC	·	·	·	i	·	·	·	·	·	·	·	·
COc1ccc(CN2CCN(Cc3ccccc3)CC2)c(OC)c1	5.4*	i	-9	i	i	i	0.008	0.0059	0.03	0.0062	0.02	0.0088
CC1CC(C)OP(=O)(OCCC#N)O1 (configuration not stated)	·	·	·	i	·	·	·	·	·	·	·	·
